An excerpt weighted towards active compounds, which were near 4.9% of everything screened.
STAT3 activator = increases IL-6 driven STAT3 reporter signal. activation (% of control), % at 5.6 µM. U3A cells, IL-6 STAT3-luciferase reporter, luminescence; 100% = signal with IL-6 EC80 alone. hit rate 0.91% among 190,000;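 active = activation above the screen-wide mean of compound activation plus 3 SD, cut at about 130% in these data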
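System – human U3A cells carrying STAT3-luciferase construct · Probe or stimulus – Interleukin-6, 33 ng/mL · Schedule – compound 1 h, then IL-6 6 h at 37 °C · Signal – luminescence from STAT3-driven luciferase reporter · Evaluation – percent of IL-6-only median luminescence · Benchmarks – IL-6-only high control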
APP 5'UTR act = APP 5'UTR luciferase reporter activation; SH-SY5Y APP 5'UTR luciferase reporter, luminescence; zero percent = DMSO vehicle wells; activation, % at 2 µM; hit rate 1% among 190,000;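 active = activation above a set limit, based on mean plus 3 SD of controls, cut at about 140% in these data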
STAT1 act = activators of IFN-gamma induced STAT1 signaling | NIH 3T3 STAT1-luciferase reporter, luminescence; 100% = IFN-gamma alone, no compound | activation (% of control), % at 5.5 µM | hit rate 2.6% among 200,000;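 active = activation above the screen-wide mean activation plus 3 SD, cut at about 130% in these data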
NF-kB neuron act = compounds increasing NF-kB expression in human neuronal cells; NF-kB reporter expression; active compounds read high; fold change at 12.5 µM; hit rate 1.6% among 190,000; AID 1239; in the data active = fold change above about 3.3
STAT3 inh = STAT3 signaling inhibition | U3A cells, IL-6 STAT3-luciferase reporter, luminescence; host cell line lacks STAT1 | inhibition, % at 5.5 µM | hit rate 0.89% among 190,000 | AID 862;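 active = inhibition above the mean inhibition across all screened compounds plus 3 SD, cut at about 44% in these data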
STAT1 inh = inhibitors of IFN-gamma induced STAT1 signaling; AID 920; inhibition, % at 5.5 µM; NIH 3T3 STAT1-luciferase reporter, luminescence; hit rate 0.35% among 200,000;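 active = inhibition above a set limit, the mean inhibition across all tested compounds plus 3 SD, cut at about 34% in these data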
Of the large screens only hits and unclear results are named; the others gave an inactive call.

CC1CCCN(c2ccc3nc4ccccc4c(=O)n3n2)C1 (configuration not stated)	APP 5'UTR act 175, STAT3 inh 76, STAT1 inh 51
CCn1nnc(NC(=O)c2ccc(C(C)(C)C)cc2)n1	NF-kB neuron act 3.66
CC(=O)c1nc(N2C(=O)CC(Cc3ccccc3)C2=O)sc1C (configuration not stated)	none
N/C(=N\OC(=O)c1ccc(Cl)cc1)c1cccnc1	none
O=C(O)c1cccc(NC(=S)N/N=C/c2cccc(O)c2)c1	STAT3 inh 60, STAT1 inh 43
CC1=C(C(=O)Nc2ccccc2)C(c2cccs2)NC(=O)N1 (configuration not stated)	none
CC1(C)CC(=O)C=C(OC(=O)c2ccc(Cl)cc2)C1	none (no result: APP 5'UTR act)
CC(=O)c1c(N2CCN(c3ccccn3)CC2)nc(=S)n(-c2ccccc2)c1C	none
COc1cccc(NC(=O)CN(C)CC(=O)Nc2ccc(C)cc2Cl)c1	none
CCN(CC)c1ccc(/C=N/N2CCOCC2)c(O)c1	STAT1 act 142
CCOc1cc(/C=N/Nc2cccc(C(=O)O)c2)ccc1OC(=O)c1ccccc1	NF-kB neuron act 12, STAT3 inh 55, STAT1 inh 77
Cc1ccc(/C=N/NC(=O)c2cccs2)s1	none
CNc1cc(CSc2ccc(Cl)cc2)nc(C)n1	STAT1 act 135
CC(C)(C)c1ccc(/C([O-])=C(/C(=S)NCc2ccco2)[n+]2ccccc2)cc1	none (no result: APP 5'UTR act)
Cc1ccsc1/C=N/Nc1nc(Cl)c(Cl)cc1Cl	none
Cc1ccc(C2=N/C(=C/N3CCOCC3)C(=O)O2)cc1	STAT1 act 129
c1ccc(NC2=Nc3ccccc3CS2)cc1	STAT1 act 138, NF-kB neuron act 3.6
Clc1ccc(/C(Cc2nc3ccccc3[nH]2)=N\Nc2ccccc2)cc1	STAT1 act 136.0
CC(=O)c1ccc(NC(=S)NCCCn2ccnc2)cc1	none
CCCOc1ccccc1NC(=O)c1ccc([N+](=O)[O-])cc1	none
O=C(CSc1nnnn1-c1ccccc1)Nc1nsc(-c2ccccc2)n1	NF-kB neuron act 7.91
CC(C)(C)c1ccc(/C=C2\SC(=O)N(CCNC(=O)c3cccc(S(=O)(=O)N4CCOCC4)c3)C2=O)cc1	APP 5'UTR act 135
O=C(Nc1cccc(O)c1)c1cnn2cccnc12	none (no result: APP 5'UTR act)
Cc1ccc(O)c(/C=N/NC(=O)c2[nH]ncc2Br)c1	STAT1 act 131, NF-kB neuron act 8.1
O=C(Nc1cccc(-c2nc3ccccc3s2)c1)c1cc(=O)c2ccccc2o1	none
COc1ccc(N/C(C)=C/C(=O)c2ccccc2)cc1	NF-kB neuron act 3.4
Cn1c(NC(=O)/C=C/c2ccccc2)cc(=O)n(C)c1=O	STAT1 act 139
c1ccc(CCSc2nccn2-c2ccccc2)cc1	STAT1 act 142, NF-kB neuron act 4.6
O=C(CC(C(=O)O)c1c[nH]c2ccccc12)c1ccccc1 (configuration not stated)	STAT3 activator 136
Nc1cccc2nc3ccccc3cc12	STAT3 activator 151.5, STAT1 act 171.8, NF-kB neuron act 3.86 (no result: APP 5'UTR act)
CSc1cccc(NC(=O)c2ccccn2)c1	STAT1 act 142
Cc1ccc2nc(-c3ccc(NC(=S)NC(=O)C(C)C)cc3)sc2c1	none
CCOC(=O)N1CCN(C(=O)c2cc(COc3ccc4ncccc4c3)on2)CC1	STAT3 inh 56.2, STAT1 inh 42.9
Cc1ccc(NC(=O)CSc2nnc3ccccn23)cc1S(=O)(=O)N1CCOCC1	none
Cc1nccc(-c2ccc(-n3cnc4ccccc43)cc2)n1	none (no result: APP 5'UTR act)
CC(C)CN(/C=N/c1sc2c(c1C#N)CCCCC2)CC(C)C	none
COc1ccc(/C=C/C(=O)N2CCN(c3ccccn3)CC2)c2ccccc12	none
Cc1ccc(NC(=O)C(=O)NCCOc2ccc(Cl)cc2)c(C)c1	none
C=CCSc1nnc(-c2ccc(Cl)cc2Cl)o1	APP 5'UTR act 159, NF-kB neuron act 7.5
Cc1ccccc1Oc1nc2ccccn2c(=O)c1/C=C(\C#N)C(=O)Nc1c(C)n(C)n(-c2ccccc2)c1=O	NF-kB neuron act 4.6
Nc1nc2c(s1)CCc1c-2cnn1-c1ccccc1	APP 5'UTR act 138.0, STAT1 act 155.3, NF-kB neuron act 3.42
COc1ccc2cc(C(=O)NCc3ccco3)c(=Nc3ccc(C(=O)O)cc3)oc2c1	none
O=C(CSc1nc2ccccc2[nH]1)c1ccco1	none
Nc1ccc(-c2cn3cccnc3n2)cc1	none
CC(C)(C)c1ccc(C(=O)N/C(=C\c2cccs2)C(=O)NCc2ccco2)cc1	none
Cc1ccc(-c2nc3ccccc3s2)cc1NC(=S)NC(=O)c1ccccc1	APP 5'UTR act 178, NF-kB neuron act 6.8
O=C1[C@@H]2Cc3c([nH]c4ccccc34)[C@@H](c3ccccc3)N2C(=O)[C@@H]2Cc3c([nH]c4ccccc34)[C@@H](c3ccccc3)N12	STAT3 activator 137.2
O=C(NC1CCCCCC1)c1c(O)c2ccccc2[nH]c1=O	STAT1 act 140.9
COc1ccccc1Cn1c(-c2ccco2)nc2nc3ccccc3nc21	none (no result: NF-kB neuron act)
N#Cc1c(NC(=O)c2cccnc2)sc2c1CCC2	none
O=C(c1ccc(CNS(=O)(=O)c2ccc(Br)cc2)cc1)N1CCCC1	none
COc1ncnc2c1oc1ccccc12	STAT1 act 146, NF-kB neuron act 3.3
COc1ccc(N(CC(=O)N2CCc3ccccc32)S(=O)(=O)c2c(C)n[nH]c2C)cc1	none
CCc1nnc(NC(=O)CSc2nnc(CNc3ccc(C)cc3)n2C)s1	none
O=C(Nc1cc2c(oc1=O)CCCC2=O)c1ccc(Cl)cc1	STAT1 act 136
Cn1c(-c2ccccc2)c(/C=N/NC(=O)c2cccnc2)c2ccccc21	STAT1 act 131
COc1ccccc1C(=O)Oc1ccc(C(C)C)cc1	none
CCC1CCc2c(sc(NC(=O)c3ccco3)c2C(N)=O)C1 (configuration not stated)	STAT1 act 131
CCN(CC)C(=O)c1cc2sc3ccccc3c2s1	STAT1 act 142
O=c1[nH]c(N/N=C\c2ccc3c(c2)OCO3)nc2ccccc12	APP 5'UTR act 205.1, STAT1 act 140.5, NF-kB neuron act 4.39
CCCc1cc(C(=O)Nc2ccc(C)cc2)no1	STAT1 act 135
COc1ccc(-n2ncc3c(NCc4cccs4)ncnc32)cc1	STAT1 act 150.1
CCOc1ccc(-c2cn3ccccc3n2)cc1	APP 5'UTR act 207.3, NF-kB neuron act 4.8, STAT3 inh 89.0, STAT1 inh 53.4
CN1CCN(NC(=O)CN2C(=O)/C(=C/c3c(Cl)cccc3Cl)SC2=S)CC1	STAT3 activator 135
O=C(N/N=C/c1cccs1)C(=O)N1CCCC1	none (no result: NF-kB neuron act)
CSc1cccc(NC(=O)/C=C/c2ccc(Cl)cc2)c1	none
COc1ccccc1NS(=O)(=O)c1cc(C(=O)N2CC(C)CC(C)C2)ccc1C (configuration not stated)	none (no result: APP 5'UTR act)
